Test results: ChEMBL document CHEMBL1137919, “Dipeptidyl aspartyl fluoromethylketones as potent caspase inhibitors: SAR of the N-protecting group” (Bioorg Med Chem Lett, 2004)

Legend:
HeLa = assay: Protecting effect against apoptosis induced by TNF-alpha in HeLa cells was determined; assay type: functional, Homo sapiens
Procedure, shortened: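 HeLa cells exposed to TNF-a to induce apoptosis, with test inhibitor present. Viability read out as calcein AM uptake. The value reported is the inhibitor concentration giving 50% cell protection.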

Caspase-9 = molecular target: T1, Caspase-9 (Homo sapiens, UniProt P55211); assay: Inhibition concentration required against caspase-9
T1 sequence (P55211 whole entry): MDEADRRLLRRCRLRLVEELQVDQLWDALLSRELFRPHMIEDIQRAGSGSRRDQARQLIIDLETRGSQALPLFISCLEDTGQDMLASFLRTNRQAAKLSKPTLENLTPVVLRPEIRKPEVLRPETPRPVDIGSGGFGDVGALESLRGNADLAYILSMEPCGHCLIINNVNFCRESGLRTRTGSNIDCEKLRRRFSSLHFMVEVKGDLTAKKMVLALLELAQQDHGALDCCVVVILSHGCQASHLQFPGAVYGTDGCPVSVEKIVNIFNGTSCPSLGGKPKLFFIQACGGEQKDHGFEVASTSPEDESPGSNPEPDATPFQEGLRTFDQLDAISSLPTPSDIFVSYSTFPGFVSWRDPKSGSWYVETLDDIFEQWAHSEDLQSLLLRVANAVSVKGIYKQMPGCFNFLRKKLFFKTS

[1] = Inhibition concentration required against factor Xa
[2] = molecular target: T2, Calpain-1 catalytic subunit (Homo sapiens, UniProt P07384); assay: Inhibition concentration required against calpain-1
T2 sequence (P07384 whole entry): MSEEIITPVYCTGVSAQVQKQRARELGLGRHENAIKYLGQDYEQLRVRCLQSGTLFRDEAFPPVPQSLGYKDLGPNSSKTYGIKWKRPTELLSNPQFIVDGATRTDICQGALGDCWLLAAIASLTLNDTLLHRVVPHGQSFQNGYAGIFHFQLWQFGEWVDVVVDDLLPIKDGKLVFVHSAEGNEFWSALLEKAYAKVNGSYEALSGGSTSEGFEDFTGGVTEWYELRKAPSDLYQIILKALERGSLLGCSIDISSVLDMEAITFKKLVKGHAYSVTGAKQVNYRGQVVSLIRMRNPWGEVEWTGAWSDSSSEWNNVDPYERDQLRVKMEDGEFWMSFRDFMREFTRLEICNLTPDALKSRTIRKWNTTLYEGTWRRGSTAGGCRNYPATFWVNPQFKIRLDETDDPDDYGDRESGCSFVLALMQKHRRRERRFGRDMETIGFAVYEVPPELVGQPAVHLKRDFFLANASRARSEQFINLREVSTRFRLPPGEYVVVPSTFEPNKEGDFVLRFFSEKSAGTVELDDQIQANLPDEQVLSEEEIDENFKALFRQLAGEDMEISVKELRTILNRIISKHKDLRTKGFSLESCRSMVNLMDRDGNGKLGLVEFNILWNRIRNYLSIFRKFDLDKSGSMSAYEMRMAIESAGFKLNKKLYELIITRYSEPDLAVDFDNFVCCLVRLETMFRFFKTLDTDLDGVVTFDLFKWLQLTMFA

[3] = Inhibition concentration required against caspase-1
Caspase-7 = molecular target: T3, Caspase-7 (Homo sapiens, UniProt P55210); assay: Inhibition concentration required against caspase-7
T3 sequence (P55210 whole entry): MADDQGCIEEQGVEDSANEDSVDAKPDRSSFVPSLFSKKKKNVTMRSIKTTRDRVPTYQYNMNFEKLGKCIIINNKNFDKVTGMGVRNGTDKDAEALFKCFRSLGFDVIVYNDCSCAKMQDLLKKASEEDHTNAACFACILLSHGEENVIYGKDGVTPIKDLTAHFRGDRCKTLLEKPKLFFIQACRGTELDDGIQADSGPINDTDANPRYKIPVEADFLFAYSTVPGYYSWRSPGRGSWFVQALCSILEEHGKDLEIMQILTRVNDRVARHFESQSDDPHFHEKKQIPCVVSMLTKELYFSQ

Caspase-8 = Caspase-8 (Homo sapiens, UniProt Q14790); assay: Inhibition concentration required against caspase-8
Caspase-8, sequence (Q14790 217-374 limits assumed): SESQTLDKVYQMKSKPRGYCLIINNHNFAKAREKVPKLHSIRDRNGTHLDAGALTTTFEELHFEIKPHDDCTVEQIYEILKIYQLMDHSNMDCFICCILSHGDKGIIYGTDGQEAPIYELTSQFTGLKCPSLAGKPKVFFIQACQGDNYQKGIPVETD
Caspase-8, sequence (Q14790 385-479 limits assumed): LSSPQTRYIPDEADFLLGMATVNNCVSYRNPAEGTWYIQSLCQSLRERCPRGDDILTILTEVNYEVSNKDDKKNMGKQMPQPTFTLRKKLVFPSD

[4] = Inhibition concentration required against cathepsin B; parameters: species or system Homo sapiens
Caspase-3 = molecular target: T4, Caspase-3 (Homo sapiens, UniProt P42574); assay: Inhibitory activity against human recombinant caspase-3
T4 sequence (P42574 whole entry): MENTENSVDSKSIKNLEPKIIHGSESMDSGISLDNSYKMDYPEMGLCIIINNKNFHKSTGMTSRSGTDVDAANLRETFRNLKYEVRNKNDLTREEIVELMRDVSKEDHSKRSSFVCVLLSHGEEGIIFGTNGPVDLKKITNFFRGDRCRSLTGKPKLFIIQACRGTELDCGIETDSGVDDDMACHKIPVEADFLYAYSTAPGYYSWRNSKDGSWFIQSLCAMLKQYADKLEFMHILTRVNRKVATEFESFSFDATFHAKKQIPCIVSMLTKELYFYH

[5] = Percent survival of the mice after 3h treatment was determined after induction of apoptosis by anti-Fas antibody; Dose is 0.25 mg/kg; assay type: functional; conditions: Mus musculus
Procedure, shortened: (§1)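 Mouse anti-Fas lethality model: mice given 8 µg anti-Fas monoclonal antibody (clone JO-2) IV, then 5 min later an IV dose of inhibitor (0.25–10 mg/kg) or vehicle. The aqueous vehicle contained 50 mM Tris–HCl. Six mice per group. Survivors were counted at 1, 3, 6 and 24 h and at 5 days, expressed as % of the animals in the group.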

[6] = Percent survival of the mice after 5 days treatment was determined after induction of apoptosis by anti-Fas antibody; Dose is 0 mg/kg; assay type: functional, Mus musculus; procedure, shortened: as §1
[7] = Percent survival of the mice after 5 days treatment was determined after induction of apoptosis by anti-Fas antibody; Dose is 1 mg/kg; assay type: functional; conditions: Mus musculus, 120 h; procedure, shortened: as §1
[8] = Percent survival of the mice after 6 hr treatment was determined after induction of apoptosis by anti-Fas antibody; Dose is 0.25 mg/kg; assay type: functional; conditions: Mus musculus; procedure, shortened: as §1
[9] = Percent survival of the mice after 24 hr treatment was determined after induction of apoptosis by anti-Fas antibody; Dose is 0.25 mg/kg; assay type: functional; conditions: Mus musculus; procedure, shortened: as §1
[10] = Percent survival of the mice after 5 days treatment was determined after induction of apoptosis by anti-Fas antibody; Dose is 10 mg/kg; assay type: functional; conditions: Mus musculus, 120 h; procedure, shortened: as §1
[11] = Percent survival of the mice after 5 days treatment was determined after induction of apoptosis by anti-Fas antibody; Dose is 0.5 mg/kg; assay type: functional; conditions: Mus musculus, 120 h; procedure, shortened: as §1
[12] = Percent survival of the mice after 5 days treatment was determined after induction of apoptosis by anti-Fas antibody; Dose is 0.25 mg/kg; assay type: functional; conditions: Mus musculus, 120 h; procedure, shortened: as §1
[13] = Percent survival of the mice after 1 hr treatment was determined after induction of apoptosis by anti-Fas antibody; Dose is 0 mg/kg; assay type: functional, Mus musculus; procedure, shortened: as §1
[14] = Percent survival of the mice after 1 hr treatment was determined after induction of apoptosis by anti-Fas antibody; Dose is 1 mg/kg; assay type: functional; conditions: Mus musculus; procedure, shortened: as §1
[15] = Percent survival of the mice after 3h treatment was determined after induction of apoptosis by anti-Fas antibody; Dose is 0 mg/kg; assay type: functional, Mus musculus; procedure, shortened: as §1
[16] = Percent survival of the mice after 3h treatment was determined after induction of apoptosis by anti-Fas antibody; Dose is 1 mg/kg; assay type: functional; conditions: Mus musculus; procedure, shortened: as §1
[17] = Percent survival of the mice after 6 hr treatment was determined after induction of apoptosis by anti-Fas antibody; Dose is 0 mg/kg; assay type: functional, Mus musculus; procedure, shortened: as §1
[18] = Percent survival of the mice after 6 hr treatment was determined after induction of apoptosis by anti-Fas antibody; Dose is 1 mg/kg; assay type: functional; conditions: Mus musculus; procedure, shortened: as §1
[19] = Percent survival of the mice after 1 hr treatment was determined after induction of apoptosis by anti-Fas antibody; Dose is 10 mg/kg; assay type: functional; conditions: Mus musculus; procedure, shortened: as §1
[20] = Percent survival of the mice after 24 hr treatment was determined after induction of apoptosis by anti-Fas antibody; Dose is 0 mg/kg; assay type: functional, Mus musculus; procedure, shortened: as §1
[21] = Percent survival of the mice after 24 hr treatment was determined after induction of apoptosis by anti-Fas antibody; Dose is 1 mg/kg; assay type: functional; conditions: Mus musculus; procedure, shortened: as §1
[22] = Percent survival of the mice after 3h treatment was determined after induction of apoptosis by anti-Fas antibody; Dose is 10 mg/kg; assay type: functional; conditions: Mus musculus; procedure, shortened: as §1
[23] = Percent survival of the mice after 6 hr treatment was determined after induction of apoptosis by anti-Fas antibody; Dose is 10 mg/kg; assay type: functional; conditions: Mus musculus; procedure, shortened: as §1
[24] = Percent survival of the mice after 1 hr treatment was determined after induction of apoptosis by anti-Fas antibody; Dose is 0.5 mg/kg; assay type: functional; conditions: Mus musculus; procedure, shortened: as §1
[25] = Percent survival of the mice after 24 hr treatment was determined after induction of apoptosis by anti-Fas antibody; Dose is 10 mg/kg; assay type: functional; conditions: Mus musculus; procedure, shortened: as §1
[26] = Percent survival of the mice after 3h treatment was determined after induction of apoptosis by anti-Fas antibody; Dose is 0.5 mg/kg; assay type: functional; conditions: Mus musculus; procedure, shortened: as §1
[27] = Percent survival of the mice after 6 hr treatment was determined after induction of apoptosis by anti-Fas antibody; Dose is 0.5 mg/kg; assay type: functional; conditions: Mus musculus; procedure, shortened: as §1
[28] = Percent survival of the mice after 1 hr treatment was determined after induction of apoptosis by anti-Fas antibody; Dose is 0.25 mg/kg; assay type: functional; conditions: Mus musculus; procedure, shortened: as §1
[29] = Percent survival of the mice after 24 hr treatment was determined after induction of apoptosis by anti-Fas antibody; Dose is 0.5 mg/kg; assay type: functional; conditions: Mus musculus; procedure, shortened: as §1

## CC(C)[C@H](NC(=O)OCc1ccc(F)cc1)C(=O)NC(CC(=O)O)C(=O)CF (stereo not given in full)
HeLa
  Protection: 150 nM

## COC(=O)N[C@H](C(=O)NC(CC(=O)O)C(=O)CF)C(C)C (stereo not given in full)
HeLa
  Protection: 500 nM

## CC(C)[C@H](NC(=O)OCc1ccccc1)C(=O)NC(CC(=O)O)C(=O)CF (stereo not given in full)
HeLa
  Protection: 250 nM

## CC(C)[C@H](NC(=O)OCC1CCCC1)C(=O)NC(CC(=O)O)C(=O)CF (stereo not given in full)
HeLa
  Protection: 300 nM

## CC(C)[C@H](NC(=O)OCc1cc(Cl)ccc1Cl)C(=O)NC(CC(=O)O)C(=O)CF (stereo not given in full)
HeLa
  Protection: 100 nM

## CC(C)[C@H](NC(=O)OCc1ccc(Cl)cc1Cl)C(=O)NC(CC(=O)O)C(=O)CF (stereo not given in full)
HeLa
  Protection: 100 nM
Caspase-9
  IC50: 9 nM
[1]
  IC50: > 100000 nM
[2]
  IC50: ~5000 nM
[3]
  IC50: 26 nM
Caspase-7
  IC50: 10 nM
Caspase-8
  IC50: 6 nM
[4]
  IC50: ~10000 nM
Caspase-3
  IC50: 25 nM
[5]
  survival at 0.25 mg/kg: 100%
[6]
  Survival: 0%
[7]
  survival at 1 mg/kg: 100%
[8]
  survival at 0.25 mg/kg: 83%
[9]
  survival at 0.25 mg/kg: 33%
[10]
  survival at 10 mg/kg: 100%
[11]
  survival at 0.5 mg/kg: 50%
[12]
  survival at 0.25 mg/kg: 16%
[13]
  Survival: 0%
[14]
  survival at 1 mg/kg: 100%
[15]
  Survival: 0%
[16]
  survival at 1 mg/kg: 100%
[17]
  Survival: 0%
[18]
  survival at 1 mg/kg: 100%
[19]
  survival at 10 mg/kg: 100%
[20]
  Survival: 0%
[21]
  survival at 1 mg/kg: 100%
[22]
  survival at 10 mg/kg: 100%
[23]
  survival at 10 mg/kg: 100%
[24]
  survival at 0.5 mg/kg: 100%
[25]
  survival at 10 mg/kg: 100%
[26]
  survival at 0.5 mg/kg: 100%
[27]
  survival at 0.5 mg/kg: 83%
[28]
  survival at 0.25 mg/kg: 100%
[29]
  survival at 0.5 mg/kg: 50%

## CC(C)[C@H](NC(=O)OCc1ccc(Cl)c(Cl)c1)C(=O)NC(CC(=O)O)C(=O)CF (stereo not given in full)
HeLa
  Protection: 150 nM
